From PubChem BioAssay
HIV Rev-RRE inh: HIV-1 Rev-RRE binding inhibitors, primary screen, biochemical, FRET, protein-RNA interaction | Rev peptide-RRE RNA binding | AID 704, 2007 | inhibition, % at 8 µM | P05866 | 97,000 compounds, 0.79% hits;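 active = inhibition above the screen-wide mean plus 3 SD, cut at about 35% in these data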
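Test system: Cy5-tagged RRE RNA duplex with fluorescein-tagged Rev peptide | Read-out: % inhibition of FRET ratio versus controls | Probe or stimulus: Labelled Rev peptide | Incubation: 5 min RNA-compound premix plus 15 min binding step, 25 °C | Technique: FRET fluorescence readout | Benchmarks: DMSO low control, neomycin B high control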
Phagocyt inh: inhibitors of macrophage phagocytosis, primary screen, imaging, J774A.1 cells, IgG beads | J774A.1 macrophage IgG-bead phagocytosis | inhibition, % at 5 µM | 110,000 compounds, 0.07% hits;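 active = inhibition above the mean of the plate negative controls plus 5 SD, cut at about 13% in these data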;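 also: phagocytic index as fraction of beads internalized from green versus red external bead signal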
Measles CPE: compounds protecting cells from measles virus cytopathic effect, primary screen, measles RdRp inhibitor project, single point, MLSMR library, absorbance; 140,000 compounds, 1.5% hits; Measles virus-infected cells, CPE protection; protection (pct of control), % at 4 µM; in the data active = protection mostly above about 24%, no sharp cut-off; inactive = mostly below about 26%
PTK2B oligo ant: antagonists of Pyk2 self-association, primary screen, Q293 cells, FERM NanoBiT luminescence, HTS; Protein-tyrosine kinase 2-beta (Homo sapiens), Q14289; hits give low values; z-score (the deposit names both 25 µM and 10 µM); 99,000 compounds, 0.83% hits; AID 1347419, 2020;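 active = Z-score of -3 or lower, scaled per plate to the spread of control and sample wells; inactive = z-score above -3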;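 also: negative z-score means lost luminescence so less FERM oligomerization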
DAT uptake mod: changed hDAT dopamine uptake under cocaine IC80, either direction, primary screen, cocaine antagonist project, cell-based, LLC-PK1 hDAT, [14C]-dopamine uptake, MLSMR. LLC-PK1 hDAT cells, [14C]-dopamine uptake with cocaine IC80; actives deviate in either direction. B-score at 10 µM. 110,000 compounds, 1.3% hits. AID 449768, 2010;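 active = Z score or B-score, a plate-position-corrected score, falls beyond the plate's 99.7% confidence bounds, in either direction; inactive = both scores lie inside the 99.7% bounds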
Cav3 T inh: Cav3.2 calcium influx blockers – cell-based, Fluo-4 calcium fluorescence, FDSS, MLSMR library, primary screen | Voltage-dependent T-type calcium channel subunit alpha-1H (Homo sapiens), O95180 | Cav3.2-expressing cells; hits give low values | B-score at 10 µM | 100,000 compounds, 4% hits | AID 449739, 2010;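 active = single-dose well whose peak fluorescence ratio is a statistical outlier from its plate by either plate-standardised score or position-corrected B-score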
Of the large screens only hits and unclear results are named; the others gave an inactive call; [ ] = dose if it differs, or a comment. In the library only some 5.9% were active in any assay of this set; here they are far more common.

COc1nccnc1NS(=O)(=O)c1ccc(NC(=S)NC(=O)c2ccc(F)cc2)cc1	Measles CPE 34 (no result: HIV Rev-RRE inh, PTK2B oligo ant, DAT uptake mod, Cav3 T inh)
CC(c1ccccc1)N1CCn2c(nc3cc(NC(=O)c4cccs4)ccc32)C1 (stereo not given)	DAT uptake mod 2.7
Cn1c[n+](C)cc1-c1ccc(/C(N)=N/O)cc1	none (no result: HIV Rev-RRE inh, PTK2B oligo ant, DAT uptake mod, Cav3 T inh)
O=C(Nc1ccc2c(c1)C(=O)N(CC1CCCO1)C2=O)c1cccc(Br)c1 (stereo not given)	PTK2B oligo ant -3.1, Cav3 T inh -2.7 (no result: Phagocyt inh)
COc1ccc(C(=NNc2ccccc2C(=O)O)c2ccc(OC)cc2)cc1	none (no result: HIV Rev-RRE inh, PTK2B oligo ant, DAT uptake mod, Cav3 T inh)
CC1(C)C2CC=C(/C=N/NC(=O)c3ccc(O)cc3)C1C2 (stereo not given)	none (no result: HIV Rev-RRE inh, PTK2B oligo ant, DAT uptake mod, Cav3 T inh)
CC1CC(NC(=O)N(C)C)N(C)C(=O)N1 (stereo not given)	none (no result: HIV Rev-RRE inh, PTK2B oligo ant, DAT uptake mod, Cav3 T inh)
CCN(C(=O)CCC(=O)N(CC)c1ccccc1)c1ccccc1	none (no result: HIV Rev-RRE inh, PTK2B oligo ant, DAT uptake mod, Cav3 T inh)
Clc1ccc(CSc2nccn2Cc2ccccc2)cc1	Cav3 T inh -5 (no result: Phagocyt inh)
COC(=O)CN(c1nc(C)c(Br)c(OC)n1)S(=O)(=O)c1ccc(C)cc1	Cav3 T inh -5.5
Cc1ccc(CSCCNC(=O)CCSc2ccccc2)cc1	none (no result: Phagocyt inh)
CCN1CCN(C(=O)C2(NC(=O)Nc3ccccc3Cl)CCCCC2)CC1	Measles CPE 48.9 (no result: Phagocyt inh)
CCN(C1CCCCC1)S(=O)(=O)c1cc(C)ccc1OC	none
CC(=O)Nc1ccc(NC(=O)CSc2nccn2Cc2ccccc2)cc1	none
Cc1ccc(NCc2nnc(SCC(=O)Nc3ccccc3)n2CC2CCCO2)c(C)c1 (stereo not given)	Cav3 T inh -4.5
CCCn1c(SCC(=O)Nc2cc(S(=O)(=O)N3CCOCC3)ccc2Cl)n[nH]c1=O	none (no result: HIV Rev-RRE inh, DAT uptake mod, Cav3 T inh)
CN(C1CCCCC1)S(=O)(=O)c1cccc(C(=O)OCC(=O)NC2CCCc3ccccc32)c1 (stereo not given)	none (no result: HIV Rev-RRE inh, PTK2B oligo ant, DAT uptake mod, Cav3 T inh)
CC(Sc1nnnn1C)C(=O)Nc1ccc(N2CCOCC2)cc1 (stereo not given)	DAT uptake mod -7.8 (no result: HIV Rev-RRE inh)
Cc1ccc(/C=N\NC(=O)C2CN(S(=O)(=O)c3ccccc3)CCN2S(=O)(=O)c2ccccc2)cc1 (stereo not given)	none (no result: HIV Rev-RRE inh, PTK2B oligo ant, DAT uptake mod, Cav3 T inh)
CCCN(CCC)C(=O)CC(c1ccccc1)c1ccc(C)cc1O (stereo not given)	Cav3 T inh -5.7
O=c1c2ccccc2nc(SCc2cn3ccsc3n2)n1-c1ccccc1F	PTK2B oligo ant -3.5
Cn1c(SCc2cnc(-c3ccccc3)s2)nnc1C1COc2ccccc2O1 (stereo not given)	Cav3 T inh -4.9
CCOC(=O)CC(=O)CSc1nc2ccc(C)cc2cc1C#N	HIV Rev-RRE inh 94.5[fluorescence artefact?]
O=C(Nc1ccccc1)OCCNC(=O)c1cccc(Cl)c1	Measles CPE 29
CC/C(=C\C(=O)c1ccncc1)Nc1ccc(O)cc1	DAT uptake mod 3
Cc1nc(N)sc1-c1csc(Nc2ccccn2)n1	DAT uptake mod 4.61
O=C(Nc1ccccc1C(F)(F)F)c1ccc(CN2CCC(Cc3ccccc3)CC2)cc1	Cav3 T inh -7.71 (no result: Phagocyt inh)
O=C(Nc1ccc2c(c1)OCCO2)c1ccc(Cl)c([N+](=O)[O-])c1	Measles CPE 20 (no result: HIV Rev-RRE inh, PTK2B oligo ant, DAT uptake mod, Cav3 T inh)
COc1cccc(C(=O)COC(=O)c2ccc(NC(C)=O)cc2)c1	none (no result: HIV Rev-RRE inh, PTK2B oligo ant, DAT uptake mod, Cav3 T inh)
O=C(COC(=O)C1Cc2ccccc2CN1C(=O)c1ccccc1)Nc1ccc(SC(F)F)cc1 (stereo not given)	none (no result: HIV Rev-RRE inh, PTK2B oligo ant, DAT uptake mod, Cav3 T inh)
CC(=O)Oc1ccc2ccccc2c1C(NC(=O)Cc1ccccc1)c1ccc(Cl)cc1 (stereo not given)	PTK2B oligo ant -4.03, Cav3 T inh -9.8
Cc1ccnc(SCc2cc(=O)c(OC(=O)c3ccc(Cl)c([N+](=O)[O-])c3)co2)n1	none (no result: HIV Rev-RRE inh, PTK2B oligo ant, DAT uptake mod, Cav3 T inh)
COc1ccc(N2C(=O)[C@@H]3[C@H](C2=O)[C@H]2c4ccccc4C=CN2[C@@H]3C(=O)Nc2ccccc2)cc1	HIV Rev-RRE inh 119[fluorescence artefact?]
COc1ccc(Nc2nc3ccccc3nc2C)cc1	Cav3 T inh -3.8
CC(=O)Nc1ccc(S(=O)(=O)N2CCSC2c2ccc(C)cc2)cc1 (stereo not given)	Cav3 T inh -4.24
